In ChEMBL document CHEMBL1772977, “Synthesis and biological evaluation of novel 4-benzylpiperazine ligands for sigma-1 receptor imaging” (Bioorg Med Chem, 2011):

Key:
[1] = target: 3-beta-hydroxysteroid-Delta(8),Delta(7)-isomerase (Homo sapiens, UniProt Q15125); experiment: Binding affinity to emopamil binding protein
[2] = target: Sigma non-opioid intracellular receptor 1 (Rattus norvegicus, UniProt Q9R0C9); experiment: Displacement of (+)-[3H]pentazocine from sigma 1 receptor in rat brain membranes by competitive binding assay; format: cell membranes
Procedure, shortened: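 Sigma-1 competition binding used rat brain membranes as receptor material with (+)-[3H]pentazocine as radioligand. Ki was derived by Cheng–Prusoff from at least three independent experiments, each in triplicate, and is reported as mean ± SD.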

[3] = Displacement of [3H]ditolylguanidine from sigma 2 receptor in rat liver membrane by competitive binding assay; format: cell membranes
Procedure, shortened: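 Sigma-2 competition binding used rat liver membranes with [3H]ditolylguanidine as radioligand. 10 µM dextrallorphan was present to mask sigma-1 sites. Ki was derived by Cheng–Prusoff from at least three independent experiments, each in triplicate, and is reported as mean ± SD.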

Chain of Sigma non-opioid intracellular receptor 1 (Q9R0C9 whole entry): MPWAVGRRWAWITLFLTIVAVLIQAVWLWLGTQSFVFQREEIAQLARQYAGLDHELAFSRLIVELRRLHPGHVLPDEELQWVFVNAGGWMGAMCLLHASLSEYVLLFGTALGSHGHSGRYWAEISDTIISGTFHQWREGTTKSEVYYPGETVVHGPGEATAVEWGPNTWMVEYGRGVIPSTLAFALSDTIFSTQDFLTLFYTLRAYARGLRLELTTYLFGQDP
Chain of 3-beta-hydroxysteroid-Delta(8),Delta(7)-isomerase (Q15125 whole entry): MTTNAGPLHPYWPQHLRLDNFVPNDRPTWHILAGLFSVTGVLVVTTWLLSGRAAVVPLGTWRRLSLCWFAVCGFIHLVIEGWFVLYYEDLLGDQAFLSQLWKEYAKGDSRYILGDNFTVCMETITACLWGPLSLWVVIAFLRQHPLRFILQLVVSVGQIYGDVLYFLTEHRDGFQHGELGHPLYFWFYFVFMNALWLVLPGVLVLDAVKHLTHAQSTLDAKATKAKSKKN

| Ki [1] [nM] | SMILES | Ki [2] [nM] | Ki [3] [nM] |
| --- | --- | --- | --- |
| 1.72 | COc1cc(CCN2CCN(CCCc3ccccc3)CC2)ccc1O[11CH3] | – | – |
| – | O=[N+]([O-])c1ccc(CN2CCN(Cc3ccc4c(c3)OCO4)CC2)cc1 | 0.43 | 40.5 |
